Tests used:
[1] = molecular target: Vascular endothelial growth factor receptor 2 (Homo sapiens, UniProt P35968); assay: Inhibition of recombinant GST-tagged VEGFR2 expressed in Sf9 insect cells after 120 mins by Kinase-Glo assay; format: cell-based
Mus musculus [2] = assay: Toxicity in athymic nu/nu nude mouse harboring xenografted huma MOLM13 cells assessed as reduction of body weight at 50 mg/kg, iv for continuous 5 days; format: organism-based, MOLM-13; design: dose 50 mg/kg, route intravenous; scale not given: the % may be the effect or the level left; details: in vivo, 120 h
Aurora kinase A = molecular target: T1, Aurora kinase A (Homo sapiens, UniProt O14965); assay: Inhibition of recombinant GST-tagged Aurora A expressed in Sf9 insect cells after 90 mins by Kinase-Glo assay
T1 sequence (O14965 whole entry): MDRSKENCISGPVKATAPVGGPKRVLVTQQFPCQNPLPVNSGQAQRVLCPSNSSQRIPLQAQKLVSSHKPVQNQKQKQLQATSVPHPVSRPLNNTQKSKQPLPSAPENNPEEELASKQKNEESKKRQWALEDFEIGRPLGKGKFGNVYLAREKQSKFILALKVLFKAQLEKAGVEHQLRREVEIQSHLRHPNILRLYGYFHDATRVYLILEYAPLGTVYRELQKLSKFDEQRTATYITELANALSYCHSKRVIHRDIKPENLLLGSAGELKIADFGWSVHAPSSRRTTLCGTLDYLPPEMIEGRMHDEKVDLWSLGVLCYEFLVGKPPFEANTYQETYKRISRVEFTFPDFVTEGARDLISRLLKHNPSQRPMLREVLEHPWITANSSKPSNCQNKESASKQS
Procedure, shortened: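 GST-Aurora A kinase domain (S123–S401, 150 ng) from Sf9 cells. Buffer was 50 mM Tris-HCl pH 7.4 with 10 mM NaCl, 10 mM MgCl2, 0.01% BSA and 1 mM DTT. Kinase-Glo Plus was added for 20 min at 25 °C before the luminescence read.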

[3] = AUC (0 to infinity) in Sprague-Dawley rat at 5 mg/kg, iv and 20 mg/kg, po; format: ADME, organism-based; details: plasma
MV4-11 = assay: Antiproliferation activity against FLT3/ITD harboring human MV4-11 cells after 72 hrs by MTS method; format: functional; details: MV4-11, 72 h
[4] = molecular target: Mast/stem cell growth factor receptor Kit (Homo sapiens) (UniProt P10721); assay: Inhibition of c-Kit at 0.1 uM
[5] = molecular target: Platelet-derived growth factor receptor alpha (Homo sapiens) (UniProt P16234); assay: Inhibition of PDGFR alpha at 0.1 uM
U-937 = assay: Antiproliferation activity against human FLT3 gene-deficient U937 cells after 72 hrs by MTS method; format: functional; details: U-937, 72 h
[6] = Clearance in Sprague-Dawley rat at 5 mg/kg, iv and 20 mg/kg, po; format: ADME, organism-based; details: in vivo
Mus musculus [7] = assay: Toxicity in athymic nu/nu nude mouse harboring xenografted human MV4:11 cells assessed as reduction of body weight at 50 mg/kg, iv for continuous 5 days; format: organism-based; design: dose 50 mg/kg, route intravenous; scale not given: the % may be the effect or the level left; details: in vivo, 120 h

Vascular endothelial growth factor receptor 2, sequence (P35968 whole entry): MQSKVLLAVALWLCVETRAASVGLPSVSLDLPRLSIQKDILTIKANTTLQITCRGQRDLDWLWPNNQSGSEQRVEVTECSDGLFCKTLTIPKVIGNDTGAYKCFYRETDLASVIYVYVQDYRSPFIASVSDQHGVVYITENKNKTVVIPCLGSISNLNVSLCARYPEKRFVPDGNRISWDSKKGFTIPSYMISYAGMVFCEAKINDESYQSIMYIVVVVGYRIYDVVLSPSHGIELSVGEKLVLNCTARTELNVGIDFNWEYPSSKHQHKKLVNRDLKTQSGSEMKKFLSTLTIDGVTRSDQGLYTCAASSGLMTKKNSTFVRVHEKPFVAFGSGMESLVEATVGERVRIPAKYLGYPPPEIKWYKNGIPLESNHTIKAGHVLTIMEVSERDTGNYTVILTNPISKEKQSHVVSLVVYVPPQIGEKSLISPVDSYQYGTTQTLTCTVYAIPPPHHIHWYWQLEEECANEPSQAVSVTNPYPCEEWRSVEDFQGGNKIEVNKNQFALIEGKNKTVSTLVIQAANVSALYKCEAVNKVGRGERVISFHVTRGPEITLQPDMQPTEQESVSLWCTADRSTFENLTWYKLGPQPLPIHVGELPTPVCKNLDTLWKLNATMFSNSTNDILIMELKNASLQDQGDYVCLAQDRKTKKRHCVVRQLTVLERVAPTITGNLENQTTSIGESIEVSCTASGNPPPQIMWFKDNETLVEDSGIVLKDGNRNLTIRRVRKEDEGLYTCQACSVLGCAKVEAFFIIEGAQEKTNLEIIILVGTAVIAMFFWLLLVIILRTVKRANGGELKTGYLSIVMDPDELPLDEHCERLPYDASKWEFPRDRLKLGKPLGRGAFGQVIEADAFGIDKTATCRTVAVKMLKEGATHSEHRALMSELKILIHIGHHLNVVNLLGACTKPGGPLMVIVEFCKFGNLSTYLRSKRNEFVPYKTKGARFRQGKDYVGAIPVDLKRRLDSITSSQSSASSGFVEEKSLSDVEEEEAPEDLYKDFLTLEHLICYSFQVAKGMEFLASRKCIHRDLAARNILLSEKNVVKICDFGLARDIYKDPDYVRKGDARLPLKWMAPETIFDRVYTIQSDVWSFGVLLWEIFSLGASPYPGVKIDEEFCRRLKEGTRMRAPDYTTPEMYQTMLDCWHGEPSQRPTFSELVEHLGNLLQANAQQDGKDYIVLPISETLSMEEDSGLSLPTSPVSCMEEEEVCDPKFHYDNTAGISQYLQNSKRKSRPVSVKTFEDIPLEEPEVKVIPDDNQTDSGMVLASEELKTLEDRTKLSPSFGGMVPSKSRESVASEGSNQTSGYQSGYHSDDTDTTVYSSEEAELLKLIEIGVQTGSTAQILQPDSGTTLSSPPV
Mast/stem cell growth factor receptor Kit (Homo sapiens), sequence (P10721 whole entry): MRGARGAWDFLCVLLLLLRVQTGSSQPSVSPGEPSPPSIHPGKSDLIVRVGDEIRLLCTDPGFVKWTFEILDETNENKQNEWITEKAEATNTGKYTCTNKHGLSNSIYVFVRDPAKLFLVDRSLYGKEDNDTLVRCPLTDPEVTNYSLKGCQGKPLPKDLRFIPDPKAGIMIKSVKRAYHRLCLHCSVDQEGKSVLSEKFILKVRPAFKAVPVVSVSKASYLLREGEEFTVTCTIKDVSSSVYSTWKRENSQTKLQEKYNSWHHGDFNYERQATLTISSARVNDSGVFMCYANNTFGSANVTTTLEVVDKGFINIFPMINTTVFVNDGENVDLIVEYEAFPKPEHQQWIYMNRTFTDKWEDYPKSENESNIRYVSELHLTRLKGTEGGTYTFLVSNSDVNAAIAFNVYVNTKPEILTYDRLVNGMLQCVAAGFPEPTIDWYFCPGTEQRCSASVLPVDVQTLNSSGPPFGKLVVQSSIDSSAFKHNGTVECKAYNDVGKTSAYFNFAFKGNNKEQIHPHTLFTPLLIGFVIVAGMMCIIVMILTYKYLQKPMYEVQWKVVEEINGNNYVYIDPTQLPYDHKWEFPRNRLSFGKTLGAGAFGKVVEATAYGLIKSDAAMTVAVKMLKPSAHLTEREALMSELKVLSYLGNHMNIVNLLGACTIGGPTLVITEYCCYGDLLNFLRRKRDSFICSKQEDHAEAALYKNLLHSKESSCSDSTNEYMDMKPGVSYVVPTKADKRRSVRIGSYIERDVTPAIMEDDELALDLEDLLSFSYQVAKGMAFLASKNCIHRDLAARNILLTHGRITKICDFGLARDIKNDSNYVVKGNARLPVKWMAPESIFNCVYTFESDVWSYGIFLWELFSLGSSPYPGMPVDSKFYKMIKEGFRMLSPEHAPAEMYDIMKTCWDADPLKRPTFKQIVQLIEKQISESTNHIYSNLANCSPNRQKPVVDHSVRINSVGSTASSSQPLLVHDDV
Platelet-derived growth factor receptor alpha (Homo sapiens), sequence (P16234 whole entry): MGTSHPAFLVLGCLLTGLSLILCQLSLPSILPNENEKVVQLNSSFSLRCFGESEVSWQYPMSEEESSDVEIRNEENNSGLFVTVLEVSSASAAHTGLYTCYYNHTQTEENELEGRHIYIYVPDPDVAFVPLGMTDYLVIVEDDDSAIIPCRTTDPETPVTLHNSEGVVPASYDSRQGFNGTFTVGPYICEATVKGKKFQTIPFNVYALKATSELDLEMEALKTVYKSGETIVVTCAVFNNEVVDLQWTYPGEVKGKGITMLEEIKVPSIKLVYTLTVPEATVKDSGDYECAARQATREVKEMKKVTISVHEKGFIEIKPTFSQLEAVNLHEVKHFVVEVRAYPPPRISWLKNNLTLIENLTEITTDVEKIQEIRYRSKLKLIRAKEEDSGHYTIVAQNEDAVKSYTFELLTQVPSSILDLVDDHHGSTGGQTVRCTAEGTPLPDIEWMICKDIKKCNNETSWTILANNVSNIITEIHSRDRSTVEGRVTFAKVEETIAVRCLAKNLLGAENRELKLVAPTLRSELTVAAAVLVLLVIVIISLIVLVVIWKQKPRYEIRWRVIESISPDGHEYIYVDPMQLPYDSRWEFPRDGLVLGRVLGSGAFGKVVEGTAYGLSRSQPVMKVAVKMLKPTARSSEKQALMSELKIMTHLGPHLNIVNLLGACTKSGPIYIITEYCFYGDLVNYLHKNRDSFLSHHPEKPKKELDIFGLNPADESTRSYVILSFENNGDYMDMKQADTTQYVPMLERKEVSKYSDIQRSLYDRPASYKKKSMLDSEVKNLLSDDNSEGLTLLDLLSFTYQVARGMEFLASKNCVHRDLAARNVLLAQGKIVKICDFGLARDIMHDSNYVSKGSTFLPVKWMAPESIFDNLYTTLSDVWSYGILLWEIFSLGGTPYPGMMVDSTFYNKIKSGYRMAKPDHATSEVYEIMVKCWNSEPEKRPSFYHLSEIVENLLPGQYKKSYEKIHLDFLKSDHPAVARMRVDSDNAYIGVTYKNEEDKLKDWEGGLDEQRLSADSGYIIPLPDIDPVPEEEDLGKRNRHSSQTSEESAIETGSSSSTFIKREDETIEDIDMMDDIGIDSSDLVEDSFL

With `Cc1nc(Nc2cc(-c3cccc(NS(=O)(=O)c4ccccc4)c3)n[nH]2)cc(N2CCN(C)CC2)n1` the IC50 [1] was 290 nM, the Activity (Mus musculus [2]) was < 3% and the IC50 (Aurora kinase A) was 290 nM. For the same compound, the AUC(0-inf) [3] was 1400 ng·h/mL, the GI50 (MV4-11) was 27 nM and the inhibition [4] was 27%. The inhibition [5] was 24%, the GI50 (U-937) was > 20000 nM and the clearance [6] was 57.4 mL/min/kg. The Activity (Mus musculus [7]) was < 3%.

Reference: ChEMBL document CHEMBL1806486, “Discovery and evaluation of 3-phenyl-1H-5-pyrazolylamine-based derivatives as potent, selective and efficacious inhibitors of FMS-like tyrosine kinase-3 (FLT3)” (Bioorg Med Chem, 2011)
